According to ChEMBL document CHEMBL2086251, “Arylazolyl(azinyl)thioacetanilides. Part 10: design, synthesis and biological evaluation of novel substituted imidazopyridinylthioacetanilides as potent HIV-1 inhibitors” (Bioorg Med Chem, 2012):

Experiments:
[1] = Cytotoxicity against mock-infected human MT4 cells by MTT assay; format: cell-based
How it was run: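 Mock-infected MT-4 cells (6 × 10⁵ cells/mL) were run in parallel with the infected wells, with serial fivefold compound dilutions in triplicate. After 5 days, viability was read by MTT at 540 and 690 nm, using the median OD of three wells. CC50 is the concentration that reduces OD540 of mock-infected controls by 50%.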

[2] = tested on: Human immunodeficiency virus 2; test: Antiviral activity against HIV-2 ROD infected human MT4 cells assessed as inhibition in viral syncytium formation by MTT assay; format: functional, organism-based; conditions: Human immunodeficiency virus 2, ISOLATE ROD
How it was run: (§1)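 MT-4 cells (6 × 10⁵ cells/mL) infected with HIV-1 IIIB or HIV-2 ROD stock at 100–300 CCID50, with serial fivefold compound dilutions in triplicate wells. After 5 days, viability was read by MTT reduction at 540 and 690 nm, using the median OD of three wells. EC50 is the concentration giving 50% inhibition of virus-induced syncytium formation.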

[3] = Selectivity index, ratio of CC50 for human MT4 cells to EC50 for HIV-1 3B; format: toxicity, cell-based; conditions: read-out: Ratio CC50/EC50
How it was run: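 SI is the ratio CC50/EC50, both taken from parallel 5-day MTT assays in MT-4 cells. CC50 comes from mock-infected cells and EC50 from HIV-1 IIIB-infected cells.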

[4] = tested on: Human immunodeficiency virus 1; test: Antiviral activity against HIV-1 3B infected human MT4 cells assessed as inhibition in viral syncytium formation by MTT assay; format: functional, organism-based; conditions: Human immunodeficiency virus 1, 3B; how it was run: as §1
[5] = tested on: Human immunodeficiency virus 1; test: Antiviral activity against HIV-1 RES056 harboring RT K103N/Y181C mutant gene infected human MT4 cells assessed as inhibition in viral syncytium formation by MTT assay; format: functional, organism-based; conditions: Human immunodeficiency virus 1, RES056, MT4
How it was run: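 MT-4 cells infected with double-mutant RT (K103N/Y181C) HIV-1 RES056; compounds added as serial fivefold dilutions in triplicate wells with mock-infected parallels. Cells at 6 × 10⁵ cells/mL. Viability read by MTT after five days at 540 and 690 nm, median OD of three wells. EC50 is the concentration inhibiting virus-induced syncytium formation by 50%.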

Cc1cc(C)c(-n2c(SCC(=O)Nc3ccccc3C)nc3cnccc32)c(C)c1
CC50 [1]: 22 µM
EC50 [2]: > 22 µM
selectivity ratio [3]: < 1
EC50 [4]: > 22 µM

CC(=O)c1ccc(NC(=O)CSc2nc3cccnc3n2-c2c(C)cc(C)cc2C)c(Br)c1
CC50 [1]: 46 µM
EC50 [2]: > 46 µM
EC50 [5]: > 46 µM
selectivity ratio [3]: 13
EC50 [4]: 3.6 µM

Cc1cc(C)c(-n2c(SCC(=O)Nc3ccccc3F)nc3cccnc32)c(C)c1
CC50 [1]: 3.7 µM
EC50 [2]: > 3.7 µM
selectivity ratio [3]: < 1
EC50 [4]: > 3.7 µM

Cc1cc(C)c(-n2c(SCC(=O)Nc3cccnc3Cl)nc3cnccc32)c(C)c1
CC50 [1]: 22 µM
EC50 [2]: > 22 µM
EC50 [5]: > 22 µM
selectivity ratio [3]: 12
EC50 [4]: 1.7 µM

Cc1cc(C)c(-n2c(SCC(=O)Nc3ccc(C)cc3Br)nc3cccnc32)c(C)c1
CC50 [1]: 0.99 µM
EC50 [2]: > 0.99 µM
selectivity ratio [3]: < 1
EC50 [4]: > 0.99 µM

Cc1cc(C)c(-n2c(SCC(=O)Nc3ccc(C)cc3Br)nc3cnccc32)c(C)c1
CC50 [1]: 5.9 µM
EC50 [2]: > 5.9 µM
selectivity ratio [3]: < 1
EC50 [4]: > 5.9 µM

Cc1cc(C)c(-n2c(SCC(=O)Nc3ncc(C)cc3Br)nc3cnccc32)c(C)c1
CC50 [1]: 61 µM
EC50 [2]: > 61 µM
selectivity ratio [3]: < 1
EC50 [4]: > 61 µM

Cc1cc(C)c(-n2c(SCC(=O)Nc3ccc([N+](=O)[O-])cc3Cl)nc3cnccc32)c(C)c1
CC50 [1]: 29 µM
EC50 [2]: > 29 µM
EC50 [5]: > 29 µM
selectivity ratio [3]: 20
EC50 [4]: 1.4 µM

Cc1cc(C)c(-n2c(SCC(=O)Nc3ccccc3Br)nc3cccnc32)c(C)c1
CC50 [1]: 5.6 µM
EC50 [2]: > 5.6 µM
selectivity ratio [3]: < 1
EC50 [4]: > 5.6 µM

COC(=O)c1ccc(NC(=O)CSc2nc3cnccc3n2-c2c(C)cc(C)cc2C)c(Br)c1
CC50 [1]: 27 µM
EC50 [2]: > 27 µM
EC50 [5]: > 27 µM
selectivity ratio [3]: ≤ 11
EC50 [4]: ≥ 2.5 µM

Cc1cc(C)c(-n2c(SCC(=O)Nc3ccccc3Br)nc3cnccc32)c(C)c1
CC50 [1]: 22 µM
EC50 [2]: > 22 µM
EC50 [5]: > 22 µM
selectivity ratio [3]: 4
EC50 [4]: 5.2 µM

COC(=O)c1ccc(NC(=O)CSc2nc3cccnc3n2-c2c(C)cc(C)cc2C)c(Br)c1
CC50 [1]: 80 µM
EC50 [2]: > 80 µM
EC50 [5]: > 80 µM
selectivity ratio [3]: 9
EC50 [4]: 8.9 µM

Cc1cc(C)c(-n2c(SCC(=O)Nc3ccc(Cl)cc3Cl)nc3cccnc32)c(C)c1
CC50 [1]: 3.9 µM
EC50 [2]: > 3 µM
selectivity ratio [3]: < 1
EC50 [4]: > 3 µM

Cc1cc(C)c(-n2c(SCC(=O)Nc3ccccc3[N+](=O)[O-])nc3cccnc32)c(C)c1
CC50 [1]: 39 µM
EC50 [2]: > 39 µM
EC50 [5]: > 39 µM
selectivity ratio [3]: ≤ 6
EC50 [4]: ≥ 6.7 µM

Cc1cc(C)c(-n2c(SCC(=O)Nc3ccc(Cl)cc3Cl)nc3cnccc32)c(C)c1
CC50 [1]: 140 µM
EC50 [2]: > 140 µM
EC50 [5]: > 140 µM
selectivity ratio [3]: ≤ 127
EC50 [4]: ≥ 1.1 µM

Cc1cc(C)c(-n2c(SCC(=O)Nc3cccnc3Cl)nc3cccnc32)c(C)c1
CC50 [1]: 6 µM
EC50 [2]: > 6 µM
selectivity ratio [3]: < 1
EC50 [4]: > 6 µM

Cc1cc(C)c(-n2c(SCC(=O)Nc3ccccc3[N+](=O)[O-])nc3cnccc32)c(C)c1
CC50 [1]: 9.9 µM
EC50 [2]: > 9.9 µM
EC50 [5]: > 9.9 µM
selectivity ratio [3]: 2
EC50 [4]: 5.7 µM

Cc1cc(C)c(-n2c(SCC(=O)Nc3ccccc3)nc3cnccc32)c(C)c1
CC50 [1]: 17 µM
EC50 [2]: > 17 µM
selectivity ratio [3]: < 1
EC50 [4]: > 17 µM

Cc1cc(C)c(-n2c(SCC(=O)Nc3ccccc3C)nc3cccnc32)c(C)c1
CC50 [1]: 15 µM
EC50 [2]: > 15 µM
selectivity ratio [3]: < 1
EC50 [4]: > 15 µM

Cc1cc(C)c(-n2c(SCC(=O)Nc3ccccc3Cl)nc3cnccc32)c(C)c1
CC50 [1]: 19 µM
EC50 [2]: > 19 µM
selectivity ratio [3]: < 1
EC50 [4]: > 19 µM

Cc1cc(C)c(-n2c(SCC(=O)Nc3ccc(S(N)(=O)=O)cc3Br)nc3cccnc32)c(C)c1
CC50 [1]: 22 µM
EC50 [2]: > 22 µM
EC50 [5]: > 22 µM
selectivity ratio [3]: 30
EC50 [4]: 0.75 µM

Cc1cc(C)c(-n2c(SCC(=O)Nc3ccccc3F)nc3cnccc32)c(C)c1
CC50 [1]: 18 µM
EC50 [2]: > 18 µM
selectivity ratio [3]: < 1
EC50 [4]: > 18 µM

Cc1cc(C)c(-n2c(SCC(=O)Nc3ccc(C)cc3[N+](=O)[O-])nc3cccnc32)c(C)c1
CC50 [1]: 144 µM
EC50 [2]: > 144 µM
selectivity ratio [3]: < 1
EC50 [4]: > 144 µM

Cc1cc(C)c(-n2c(SCC(=O)Nc3ccc(C)cc3[N+](=O)[O-])nc3cnccc32)c(C)c1
CC50 [1]: 6.2 µM
EC50 [2]: > 6.2 µM
EC50 [5]: > 6.2 µM
selectivity ratio [3]: ≤ 5
EC50 [4]: ≥ 1.2 µM

Cc1cc(C)c(-n2c(SCC(=O)Nc3ncc(C)cc3Br)nc3cccnc32)c(C)c1
CC50 [1]: 102 µM
EC50 [2]: > 102 µM
selectivity ratio [3]: < 1
EC50 [4]: > 102 µM

CCOC(=O)c1ccc(NC(=O)CSc2nc3cnccc3n2-c2c(C)cc(C)cc2C)c(Br)c1
CC50 [1]: 22 µM
EC50 [2]: > 22 µM
EC50 [5]: > 22 µM
selectivity ratio [3]: 5
EC50 [4]: 4.7 µM

O=C(CSc1snnc1-c1ccc(Br)cc1Br)Nc1cccnc1Cl
selectivity ratio [3]: > 6460
EC50 [4]: 0.0364 µM

CC(=O)c1ccc(NC(=O)CSc2nc3cnccc3n2-c2c(C)cc(C)cc2C)c(Br)c1
CC50 [1]: 61 µM
EC50 [2]: > 61 µM
EC50 [5]: > 61 µM
selectivity ratio [3]: 61
EC50 [4]: 0.99 µM

Cc1cc(C)c(-n2c(SCC(=O)Nc3ccccc3)nc3cccnc32)c(C)c1
CC50 [1]: 26 µM
EC50 [2]: > 26 µM
selectivity ratio [3]: < 1
EC50 [4]: > 26 µM

CC(C)Nc1cccnc1N1CCN(C(=O)c2cc3cc(NS(C)(=O)=O)ccc3[nH]2)CC1 [DELAVIRDINE]
CC50 [1]: > 36 µM
EC50 [5]: > 36.2 µM
selectivity ratio [3]: > 1030

Cc1cc(C)c(-n2c(SCC(=O)Nc3ccccc3Cl)nc3cccnc32)c(C)c1
CC50 [1]: 3.9 µM
EC50 [2]: > 3.9 µM
selectivity ratio [3]: < 1
EC50 [4]: > 3.9 µM

Cc1ccnc2c1NC(=O)c1cccnc1N2C1CC1 [NEVIRAPINE]
CC50 [1]: > 15 µM
EC50 [5]: > 15 µM
selectivity ratio [3]: > 75

O=C1Nc2ccc(Cl)cc2[C@@](C#CC2CC2)(C(F)(F)F)O1 [EFAVIRENZ]
CC50 [1]: > 6.3 µM
selectivity ratio [3]: > 964

Cc1cn([C@H]2C[C@H](N=[N+]=[N-])[C@@H](CO)O2)c(=O)[nH]c1=O [ZIDOVUDINE]
CC50 [1]: ≥ 50 µM
EC50 [5]: 0.01 µM
selectivity ratio [3]: ≥ 8300
EC50 [4]: 6 µM

Cc1cc(C)c(-n2c(SCC(=O)Nc3ccc([N+](=O)[O-])cc3Cl)nc3cccnc32)c(C)c1
CC50 [1]: 25 µM
EC50 [2]: > 25 µM
selectivity ratio [3]: < 1
EC50 [4]: > 25 µM

Nc1ccn([C@H]2CC[C@@H](CO)O2)c(=O)n1 [ZALCITABINE]
CC50 [1]: > 95 µM
EC50 [2]: 1.7 µM
selectivity ratio [3]: > 68
